The values that follow come from ChEMBL document CHEMBL4732032, “Discovery of novel JAK2 and EGFR inhibitors from a series of thiazole-based chalcone derivatives” (RSC Med Chem, 2021).

Each structure is given as a SMILES string.

Test [1] in a line: Antiproliferative activity against human HMC 1.1 cells harboring KIT V560G mutant assessed as inhibition of cell proliferation measured after 72 hrs by MTS assay. The conditions noted are these: HMC-1.1, 72 h. It counts as functional, cell-based. On the technique in general: Tetrazolium dyes change colour on reduction, which living cells bring about.
The test system of another test is A549. Kind of test: Cytotoxicity against human A549 cells expressing EGFR assessed as reduction in cell viability incubated for 72 hrs by MTT assay. Type of test: functional, cell-based. The conditions noted are these: A549, 72 h.
For another test, the system named is A-431. The test is described as follows: Cytotoxicity against human A-431 cells expressing EGFR assessed as reduction in cell viability incubated for 72 hrs by MTT assay. It counts as functional, cell-based. The conditions noted are these: A-431, 72 h.
Test [2] has as its target Tyrosine-protein kinase JAK2 (Homo sapiens, UniProt O60674). Kind of test: Inhibition of recombinant human JAK2 JH1 domain expressed in baculovirus infected insect cells using poly-Glu-Tyr (51 to 68 residues) as substrate incubated for 1 hr in presence of ATP by ADP-Glo assay. A general note: In ADP-Glo the light output rises with the ADP produced.
Test [3] has as its target T1, Epidermal growth factor receptor (Homo sapiens, UniProt P00533). The test is described as follows: Inhibition of human EGFR TK domain expressed in Escherichia coli BL21 (DE3) pLysS using poly-Glu-Tyr (51 to 68 residues) as substrate incubated for 1 hr by ADP-Glo assay.
Test [4] can be described thus: Potency index, ratio of erlotinib IC50 to test compound IC50 human A549 cells expressing EGFR assessed as reduction in cell viability incubated for 72 hrs by MTT assay. It counts as functional.
Another test deals with Vero. Kind of test: Cytotoxicity against African green monkey Vero cells assessed as reduction in cell viability incubated for 72 hrs by MTT assay. The conditions noted are these: Chlorocebus sabaeus.
The next test deals with TF-1. Kind of test: Cytotoxicity against human TF-1 cells expressing JAK2 assessed as reduction in cell viability incubated for 72 hrs by presto blue reagent assay. It counts as functional, cell-based. Particulars: TF-1, 72 h.
The subject of a further test is HEL 92.1.7. Kind of test: Cytotoxicity against human HEL 92.1.7 cells expressing JAK2 assessed as reduction in cell viability incubated for 72 hrs by presto blue reagent assay. Type of test: functional, cell-based. The conditions noted are these: HEL 92.1.7, 72 h.
Test [5] in a line: Potency index, ratio of ruxolitinib IC50 to test compound IC50 for human HEL 92.1.7 cells expressing JAK2 assessed as reduction in cell viability incubated for 72 hrs by presto blue reagent assay. It counts as functional.
Test [6] has as its target T1, Epidermal growth factor receptor. Kind of test: Inhibition of EGFR (unknown origin). In outline:
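ADP-Glo luminescent kinase assay in 40 mM Tris–HCl pH 7.5, 20 mM MgCl2, 0.1 mg/mL BSA. EGFR added at 1.25 ng/μL with inhibitor, then a mix of 5 μM ATP and 2.5 μM poly(Glu-Tyr); reaction run 1 h at room temperature. ADP-Glo reagent added for 40 min, then detection reagent for 30 min. Run in triplicate; % inhibition calculated against a no-inhibitor control.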

T1 sequence (P00533 whole entry, the tested form may be a part): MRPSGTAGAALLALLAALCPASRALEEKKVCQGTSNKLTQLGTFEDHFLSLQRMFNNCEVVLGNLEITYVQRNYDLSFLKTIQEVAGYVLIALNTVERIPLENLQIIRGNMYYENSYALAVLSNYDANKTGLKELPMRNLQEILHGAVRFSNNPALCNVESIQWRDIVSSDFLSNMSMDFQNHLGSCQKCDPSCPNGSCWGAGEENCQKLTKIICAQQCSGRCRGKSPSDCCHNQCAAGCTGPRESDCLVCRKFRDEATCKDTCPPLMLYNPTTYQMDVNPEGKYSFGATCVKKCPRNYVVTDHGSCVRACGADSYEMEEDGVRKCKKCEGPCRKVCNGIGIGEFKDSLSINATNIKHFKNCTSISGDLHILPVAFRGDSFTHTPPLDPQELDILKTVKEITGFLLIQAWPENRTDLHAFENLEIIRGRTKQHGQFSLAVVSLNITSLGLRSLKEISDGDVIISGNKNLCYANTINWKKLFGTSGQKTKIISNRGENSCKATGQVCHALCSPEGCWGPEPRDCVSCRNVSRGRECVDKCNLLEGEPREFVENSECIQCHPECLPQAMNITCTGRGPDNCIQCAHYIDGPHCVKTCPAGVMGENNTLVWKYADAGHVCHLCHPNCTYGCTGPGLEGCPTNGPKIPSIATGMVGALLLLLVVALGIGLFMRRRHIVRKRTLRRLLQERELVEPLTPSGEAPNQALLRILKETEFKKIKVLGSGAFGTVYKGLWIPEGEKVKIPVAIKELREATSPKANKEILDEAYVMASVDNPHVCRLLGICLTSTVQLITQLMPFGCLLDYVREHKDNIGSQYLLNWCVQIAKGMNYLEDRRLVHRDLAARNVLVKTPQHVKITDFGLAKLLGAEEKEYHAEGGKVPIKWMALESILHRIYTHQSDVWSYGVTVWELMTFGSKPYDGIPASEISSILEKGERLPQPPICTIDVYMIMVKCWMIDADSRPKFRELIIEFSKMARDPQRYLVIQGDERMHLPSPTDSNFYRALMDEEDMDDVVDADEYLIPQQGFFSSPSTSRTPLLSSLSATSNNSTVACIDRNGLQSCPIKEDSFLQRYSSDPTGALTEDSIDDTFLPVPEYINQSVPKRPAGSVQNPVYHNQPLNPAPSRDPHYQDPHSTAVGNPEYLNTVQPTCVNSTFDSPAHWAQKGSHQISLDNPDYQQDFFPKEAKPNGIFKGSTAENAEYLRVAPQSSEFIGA
Chain of Tyrosine-protein kinase JAK2 (O60674 whole entry, the tested form may be a part): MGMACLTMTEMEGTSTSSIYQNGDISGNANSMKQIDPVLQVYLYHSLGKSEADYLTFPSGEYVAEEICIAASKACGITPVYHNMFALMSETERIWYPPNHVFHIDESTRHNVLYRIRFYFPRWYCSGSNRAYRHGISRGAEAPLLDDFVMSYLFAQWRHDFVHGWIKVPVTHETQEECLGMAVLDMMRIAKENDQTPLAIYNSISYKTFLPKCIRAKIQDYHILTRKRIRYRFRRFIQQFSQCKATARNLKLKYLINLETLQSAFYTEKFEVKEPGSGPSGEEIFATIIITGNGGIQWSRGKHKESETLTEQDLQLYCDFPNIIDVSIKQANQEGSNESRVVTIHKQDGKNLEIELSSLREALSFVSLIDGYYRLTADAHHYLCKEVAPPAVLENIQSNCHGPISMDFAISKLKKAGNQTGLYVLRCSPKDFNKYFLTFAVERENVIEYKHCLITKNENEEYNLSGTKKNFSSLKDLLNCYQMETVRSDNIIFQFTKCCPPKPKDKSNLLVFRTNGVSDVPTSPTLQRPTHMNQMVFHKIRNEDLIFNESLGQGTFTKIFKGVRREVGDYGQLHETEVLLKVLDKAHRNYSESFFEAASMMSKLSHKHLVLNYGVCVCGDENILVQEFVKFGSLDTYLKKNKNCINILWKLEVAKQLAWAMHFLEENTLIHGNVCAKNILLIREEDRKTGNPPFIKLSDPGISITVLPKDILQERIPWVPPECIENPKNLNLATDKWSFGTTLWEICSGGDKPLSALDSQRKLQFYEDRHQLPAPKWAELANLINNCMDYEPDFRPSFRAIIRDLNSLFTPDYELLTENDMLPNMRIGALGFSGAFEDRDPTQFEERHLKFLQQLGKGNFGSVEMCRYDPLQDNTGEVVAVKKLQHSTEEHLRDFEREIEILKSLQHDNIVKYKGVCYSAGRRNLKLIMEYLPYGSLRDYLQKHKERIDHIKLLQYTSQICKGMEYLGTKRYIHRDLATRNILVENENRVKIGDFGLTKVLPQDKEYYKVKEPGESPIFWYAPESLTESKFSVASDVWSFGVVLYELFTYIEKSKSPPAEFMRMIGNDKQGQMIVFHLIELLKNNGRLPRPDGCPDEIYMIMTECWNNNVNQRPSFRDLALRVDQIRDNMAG

The IC50 is the concentration at which inhibition is half-maximal. `Cc1cn(-c2cc(NC(=O)c3ccc(Nc4nc(-c5cccnc5)cs4)c(C)c3)cc(C(F)(F)F)c2)cn1`: in [1], the IC50 came to 0.138 µM.
Take `CNc1nc(C)c(C(=O)/C=C/c2ccc(O)cc2)s1`: the IC50 is 16.3 µM in the test with A549; 8.04 µM in the test with A-431; 0.0339 µM in test [2]; 0.0337 µM in test [3]; over 100 µM in the test with Vero. The “Ratio IC50” value in [4] was 2.
`CNc1nc(C)c(C(=O)/C=C/c2cccs2)s1`: the results for the IC50 in the test with A549, in the test on A-431 and with Vero were 62.1 µM, 28.5 µM and over 100 µM, respectively.
On to `CNc1nc(C)c(C(=O)/C=C/c2ccsc2)s1`, for which the IC50 with TF-1 worked out at 32 µM; with HEL 92.1.7, 9.96 µM; in test [2], 0.0176 µM; in [3], 0.144 µM. Also, the “Ratio IC50” value in [5] amounted to 2.
With `CNc1nc(C)c(C(=O)/C=C/c2nccs2)s1`, the IC50 was 30.2 µM with TF-1; 6.89 µM in the test with HEL 92.1.7; 0.0203 µM in test [2]; 0.256 µM in test [3]; over 100 µM in the test with Vero. For the same compound, the “Ratio IC50” value in test [5] worked out at 2.
Take `O=C(Cc1csc2nc3ccccc3n12)Nc1ccccc1O`: the IC50 in test [6] was 0.055 µM.
